Here are results for 3 molecules from ChEMBL document CHEMBL2163332 (J Med Chem, 2012).

Data set [1] concerns Mus musculus. The data set is described as follows: Antinociceptive activity in naloxone treated Kunming mouse assessed as inhibition of heat-induced tail flick at 20 nmol/kg, icv after 10 mins post naloxone treatment. The format is functional, organism-based. The method in brief: (§1)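 Male Kunming mice (18−22 g), peptide or saline given icv; tail immersed in 50 ± 0.2 °C water and withdrawal latency recorded; only mice with baseline latency about 3−5 s used. Readings at 5, 10, 15, 20, 30, 40, 50 and 60 min post-injection; 10−15 mice per group. Naloxone 2 mg/kg ip 10 min before icv dosing for antagonism. ED50 with 95% confidence limits by graded dose−response.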

The target in data set [2] is Delta-type opioid receptor (Mus musculus, UniProt P32300). The data set is described as follows: Agonist activity at delta opioid receptor in Kunming mouse vas deferens assessed as inhibition of electrically-stimulated muscle contraction. It counts as functional, tissue-based.
Chain of Delta-type opioid receptor (Mus musculus, UniProt P32300) (P32300 whole entry): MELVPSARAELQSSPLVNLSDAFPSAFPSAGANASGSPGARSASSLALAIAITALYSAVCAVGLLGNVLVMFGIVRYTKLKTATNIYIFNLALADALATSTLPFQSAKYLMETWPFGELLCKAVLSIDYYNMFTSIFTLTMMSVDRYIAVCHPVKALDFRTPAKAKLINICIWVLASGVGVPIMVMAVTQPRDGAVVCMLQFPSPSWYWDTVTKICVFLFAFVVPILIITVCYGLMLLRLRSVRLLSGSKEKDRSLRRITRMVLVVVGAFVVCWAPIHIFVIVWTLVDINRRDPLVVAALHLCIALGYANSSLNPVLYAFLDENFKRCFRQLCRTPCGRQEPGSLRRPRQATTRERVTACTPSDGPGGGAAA
Data set [3] deals with T1, Mu-type opioid receptor (Homo sapiens, UniProt P35372). The data set is described as follows: Displacement of [3H]DAMGO from FLAG-tagged mu opioid receptor expressed in HEK293 cells after 60 mins by liquid scintillation counter. The format is cell-based. On the technique in general: Displacement assays read how much labelled ligand stays bound in the presence of the test substance.
T1 sequence (P35372 whole entry): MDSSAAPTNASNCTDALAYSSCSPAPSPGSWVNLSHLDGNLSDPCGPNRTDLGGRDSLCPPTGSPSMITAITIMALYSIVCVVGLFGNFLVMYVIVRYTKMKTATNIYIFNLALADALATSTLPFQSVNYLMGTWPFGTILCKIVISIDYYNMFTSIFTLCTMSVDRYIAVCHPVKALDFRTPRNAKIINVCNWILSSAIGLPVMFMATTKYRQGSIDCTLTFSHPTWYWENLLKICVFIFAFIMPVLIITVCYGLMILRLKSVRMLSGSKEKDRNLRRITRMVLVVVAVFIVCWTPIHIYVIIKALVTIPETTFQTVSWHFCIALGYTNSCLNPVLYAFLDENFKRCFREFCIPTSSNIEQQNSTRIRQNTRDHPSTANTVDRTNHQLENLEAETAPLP

The target in data set [4] is Delta-type opioid receptor (Homo sapiens, UniProt P41143). The data set is described as follows: Displacement of [3H]DPDPE from Myc-tagged delta opioid receptor expressed in HEK293 cells after 60 mins by liquid scintillation counter. It counts as cell-based.
Chain of Delta-type opioid receptor (Homo sapiens, UniProt P41143) (P41143 whole entry): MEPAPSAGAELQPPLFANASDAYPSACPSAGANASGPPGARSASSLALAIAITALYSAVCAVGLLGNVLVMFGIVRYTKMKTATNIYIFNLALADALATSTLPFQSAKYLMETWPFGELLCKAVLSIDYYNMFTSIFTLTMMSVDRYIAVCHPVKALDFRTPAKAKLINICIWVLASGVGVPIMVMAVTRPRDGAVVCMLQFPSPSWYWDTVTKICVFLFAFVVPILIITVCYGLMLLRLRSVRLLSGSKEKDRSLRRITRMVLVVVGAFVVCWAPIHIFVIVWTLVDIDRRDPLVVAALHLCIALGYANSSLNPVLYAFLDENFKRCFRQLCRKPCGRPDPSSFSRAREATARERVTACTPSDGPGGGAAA
Data set [5] is described as follows: Selectivity ratio of Ki for Myc-tagged delta opioid receptor to Ki for FLAG-tagged mu opioid receptor.
For data set [6], the target named is Mu-type opioid receptor (Cavia porcellus, UniProt P97266). The experiment in a line: Agonist activity at mu opioid receptor in guinea pig ileum assessed as inhibition of electrically-stimulated muscle contraction. The format is functional, tissue-based.
Chain of Mu-type opioid receptor (Cavia porcellus, UniProt P97266) (P97266 whole entry): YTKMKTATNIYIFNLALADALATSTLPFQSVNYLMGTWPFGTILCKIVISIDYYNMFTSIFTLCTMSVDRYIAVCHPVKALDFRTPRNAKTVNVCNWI
The target of data set [7] is T1, Mu-type opioid receptor. The experiment in a line: Agonist activity at mu opioid receptor expressed in HEK293 cells assessed as inhibition of forskolin-induced cAMP accumulation after 30 mins by liquid scintillation counter. It counts as functional, cell-based.
For data set [8], the target named is Delta-type opioid receptor (Mus musculus) (UniProt P32300). The experiment in a line: Agonist activity at delta opioid receptor in Kunming mouse vas deferens assessed as inhibition of electrically-stimulated muscle contraction in presence of delta opioid receptor antagonist naltrindole. The format is functional, tissue-based.
Chain of Delta-type opioid receptor (Mus musculus) (P32300 whole entry): as the sequence (P32300 whole entry) above
The target of data set [9] is T1, Mu-type opioid receptor. The data set is described as follows: Agonist activity at mu opioid receptor expressed in HEK293 cells assessed as inhibition of forskolin-induced cAMP accumulation after 30 mins by liquid scintillation counter relative to control. The format is functional, cell-based. The method in brief:
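MOR-expressing HEK293 cells seeded at 80% confluence the day before, washed with serum-free medium, preincubated 10 min at 37 °C with 1 mM IBMX, then peptide (5 × 10−11 to 5 × 10−5 M) with 50 μM forskolin added for 30 min at 37 °C. Lysis in 0.2 N HCl, neutralisation, cAMP measured by competition with [3H]cAMP for PKA (≥2 h, 4 °C) and charcoal separation; scintillation counting.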

The target of data set [10] is T1, Mu-type opioid receptor. The data set is described as follows: Agonist activity at human FLAG-tagged mu opioid receptor expressed in HEK293 cells assessed as induction of ERK1/2 phosphorylation at 10 nM after 10 mins by Western blot analysis. It counts as functional, cell-based. In short, it runs like this:
(§2)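 Stable HEK293 line with FLAG-tagged MOR, in 12-well plates and serum-starved 16 h, then exposed to peptide at various concentrations for 10 min at 37 °C. Lysis in RIPA with 10 μM PMSF and phosphatase inhibitors. 20 μg protein run on 10% SDS-PAGE, blotted to PVDF and probed for phospho-ERK1/2 (Thr202/Tyr204) and total ERK1/2 (1:1000), ECL detection; at least three independent experiments.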
On the technique in general: Immunoblotting shows a protein as a band on a membrane.

In data set [11] the target is T1, Mu-type opioid receptor. The data set is described as follows: Agonist activity at human FLAG-tagged mu opioid receptor expressed in HEK293 cells assessed as induction of ERK1/2 phosphorylation after 10 mins by Western blot analysis. The format is functional, cell-based. In short, it runs like this:
as §2

Data set [12] concerns the target T1, Mu-type opioid receptor. The data set is described as follows: Agonist activity at human FLAG-tagged mu opioid receptor expressed in HEK293 cells assessed as induction of ERK1/2 phosphorylation at 1 pM after 10 mins by Western blot analysis. The format is functional, cell-based. The method in brief:
as §2

The test system of data set [13] is Mus musculus. The experiment in a line: Antinociceptive activity in icv dosed Kunming mouse assessed as inhibition of heat-induced tail flick after 5 to 60 mins. The format is functional. The note with it: for ED50: central. In short, it runs like this: as §1
In data set [14] the test system is Mus musculus. The experiment in a line: Antinociceptive activity in Kunming mouse assessed as inhibition of heat-induced tail flick at 0.67 to 20 nmol/kg, icv. It counts as functional, organism-based. The conditions noted are these: TDE = time-dependent effect. In short, it runs like this: as §1
Data set [15] in a line: Half life in mouse brain homogenates. It counts as ADME, tissue-based. The conditions noted are these: brain homogenate. In short, it runs like this:
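Peptide incubated at 37 °C in twice-washed 15% mouse brain membrane homogenate, final protein 2.1 mg/mL in 50 mM Tris, pH 7.4. Aliquots centrifuged 13000g, 15 min, 4 °C, filtered 0.22 μm and analysed by C18 RP-HPLC (acetonitrile/water, 0.05% TFA). Half-life from pseudo-first-order disappearance kinetics; at least three experiments.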

Molecules are shown by their SMILES. The source made the active and inactive calls.

As a reminder, the IC50 is the concentration that gives 50% inhibition. As usually defined, the Ki is a measure of affinity in units of concentration, obtained from inhibition or displacement. Read a low Ki as a stronger hold on the target. A word on the EC50: it is the concentration needed to bring the measured effect to its halfway point. Usually Emax stands for the maximal effect, on the per cent scale that the assay sets. The term ED50 denotes the dose at which the effect has come halfway, by size or by number of responders. Broadly, the half-life is the time needed for the level to fall by half in the phase considered. Take `C=C(C(N)=O)[C@@H](NC(=O)[C@H](Cc1c[nH]c2ccccc12)NC(=O)[C@@H]1CCCN1C(=O)[C@@H](N)Cc1ccc(O)cc1)c1ccco1`: the inhibition result (in the data set on Mus musculus [1]; in data set [8]) was “inactive” each time. Also, the IC50 is 15.8 nM in [2] and 2.92 nM at Mu-type opioid receptor [6]. For the same molecule, the inhibition constant (Ki) on Mu-type opioid receptor [3] stood at 0.221 nM; in data set [4], 50000 nM. The Ratio Ki in data set [5] came out at 226000. Besides, at Mu-type opioid receptor [7], the half-maximal effective concentration (EC50) worked out at 0.0334 nM. Also, the inhibition result at Mu-type opioid receptor [7] was “Dose-dependent effect”; in the data set on Mus musculus [13], “Dose-dependent effect”; in the data set on Mus musculus [14], “tde”. Further, on Mu-type opioid receptor [9], the Emax worked out at 97.1%. Besides, the result at Mu-type opioid receptor [10] and at Mu-type opioid receptor [12] was Active. Further, the Activity entry at Mu-type opioid receptor [11] was “Dose-dependent effect”. In addition, the 50% effective dose (ED50) in the data set with Mus musculus [13] worked out at 0.00142 µmol/kg. In [15], this molecule displayed a half-life of 1.43 h.

As for `C=C(C(N)=O)[C@@H](NC(=O)[C@H](Cc1c[nH]c2ccccc12)NC(=O)[C@@H]1CCCN1C(=O)[C@@H](N)Cc1ccc(O)cc1)c1ccoc1`, the inhibition entry (with Mus musculus [1]; in [8]) was “inactive” in each case. In addition, the values for the IC50 (in data set [2]; at Mu-type opioid receptor [6]) were 10.2 nM and 3.94 nM, respectively. For the same molecule, the figures for the inhibition constant Ki (at Mu-type opioid receptor [3]; in data set [4]) were 0.274 nM and 50900 nM, respectively. In addition, the Ratio Ki in [5] is 186000. In addition, the concentration for a half-maximal effect (EC50) at Mu-type opioid receptor [7] worked out at 0.0342 nM. In addition, the results for the inhibition entry on Mu-type opioid receptor [7], with Mus musculus [13] and in the data set with Mus musculus [14] were “Dose-dependent effect”, “Dose-dependent effect” and “tde”, respectively. Also, at Mu-type opioid receptor [9], the Emax amounted to 98.7%. For the same molecule, the result at Mu-type opioid receptor [10] and at Mu-type opioid receptor [12] was Active. In addition, on Mu-type opioid receptor [11], the Activity result was “Dose-dependent effect”. Further, in the data set with Mus musculus [13], the median effective dose (ED50) turned out to be 0.00155 µmol/kg. In addition, the half-life in data set [15] came out at 1.47 h.

Turning to `C=C(C(N)=O)[C@@H](NC(=O)[C@H](Cc1c[nH]c2ccccc12)NC(=O)[C@@H]1CCCN1C(=O)[C@@H](N)Cc1ccc(O)cc1)c1ccccc1`, the inhibition result (with Mus musculus [1]; in data set [8]) was “inactive” throughout. Also, the 50% inhibitory concentration (IC50) in [2] turned out to be 7.53 nM; at Mu-type opioid receptor [6], 6.81 nM. In addition, the Ki stood at 0.535 nM at Mu-type opioid receptor [3] and 56000 nM in data set [4]. For the same molecule, in data set [5], the Ratio Ki worked out at 105000. For the same molecule, the concentration for a half-maximal effect (EC50) on Mu-type opioid receptor [7] was determined as 0.16 nM. Further, the inhibition entry is “Dose-dependent effect” on Mu-type opioid receptor [7], “Dose-dependent effect” in the data set with Mus musculus [13] and “tde” in the data set with Mus musculus [14]. In addition, the Emax on Mu-type opioid receptor [9] turned out to be 97.9%. The result at Mu-type opioid receptor [10] and on Mu-type opioid receptor [12] was Active. Further, on Mu-type opioid receptor [11], the Activity entry is “Dose-dependent effect”. For the same molecule, in the data set with Mus musculus [13], the median effective dose (ED50) came to 0.00233 µmol/kg. For the same molecule, in data set [15], the half-life was determined as 1.04 h.
